Publication PMC9575405 (ACS infectious diseases, 2021)

Columns and labels:
S. aureus Smith = assay: Mouse septicemia model; type: in vivo; details: 10 mg/kg i.v., five mice
Summary of the method: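 CD-1 female mice (18–20 g), acclimated 5 days, were infected i.p. with 0.5 ml of S. aureus (overnight liquid culture diluted 1:10, grown 5 h shaking) diluted in 5% hog gastric mucin, pH 7.4, to give ≥90% mortality within 48 h (1.6 × 10^6 CFU). Single slow i.v. bolus at 10 mL/kg 1 h post-infection. Five mice per treatment group; ten vehicle-dosed infection controls. Read-out: survival.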

[1] = system: S. aureus ATCC 13709 (Smith); assay: Mouse abscess infection model; type: in vivo; details: after 26 h; orally at 20 mg/kg
Summary of the method: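 Female CD-1 mice were infected s.c. in the right flank under anaesthesia with 0.25 mL inoculum (OD625 0.1 saline suspension from plate culture; target 1.0×10^6, actual 1.4×10^6 CFU/mouse) mixed with […] beads. From 2 h post-infection, test compounds were injected into the abscess (100 uL), repeated 12 h later; positive control was oral. Five per group; T=0 group sampled. Abscess CFU at 26 h; mean and SD.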

Row | SMILES | survival (S. aureus Smith) | increase in CFUs [1] [log10]
1 | CN[C@H](CC(C)C)C(=O)N[C@H]1C(=O)N[C@@H](CC(N)=O)C(=O)N[C@H]2C(=O)N[C@H]3C(=O)N[C@H](C(=O)N[C@H](C(=O)O)c4cc(O)cc(O)c4-c4cc3ccc4O)[C@H](O)c3ccc(c(Cl)c3)Oc3cc2cc(c3O[C@@H]2O[C@H](CO)[C@@H](O)[C@H](O)[C@H]2O[C@H]2C[C@](C)(N)[C@H](O)[C@H](C)O2)Oc2ccc(cc2Cl)[C@H]1O [vancomycin] | all five mice | 
2 | CC(=O)NC[C@H]1CN(c2ccc(N3CCOCC3)c(F)c2)C(=O)O1 [linezolid] |  | 1
